Data from the M2OR odorant receptor database.
Changes are numbered by the printed parent chain.

Molecular target: T1, OR6C70 (Homo sapiens) (UniProt A6NIJ9)
T1 sequence (whole entry): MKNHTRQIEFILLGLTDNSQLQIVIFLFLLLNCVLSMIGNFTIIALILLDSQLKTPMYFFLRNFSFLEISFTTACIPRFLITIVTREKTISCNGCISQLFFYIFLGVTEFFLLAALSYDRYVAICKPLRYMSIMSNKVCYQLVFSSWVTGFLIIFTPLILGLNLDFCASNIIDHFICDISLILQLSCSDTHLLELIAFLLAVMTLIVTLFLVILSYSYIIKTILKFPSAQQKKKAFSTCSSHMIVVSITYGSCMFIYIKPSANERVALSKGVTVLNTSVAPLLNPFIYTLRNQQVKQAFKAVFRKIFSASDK
Settings: stereoisomer not certain
Procedure, shortened: (§1)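 Whether a receptor–molecule pair is responsive (active) rests on the original authors' judgment that its measured signal was statistically different from baseline. Pairs without that judgment are non-responsive (inactive). Sources used varied assay methods, commonly transient luciferase assays in mammalian cell lines.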
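Further: active if original authors judged signal statistically different from baseline.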

Odorant receptor agonist call, inactive:
CCCCCC(=O)C(C)C(C)=O (stereo not given)
CC1=NC(C)C(C)S1 (stereo not given)
CCCCC(S)C(C)CO (stereo not given)
CCC1OC(C)=C(O)C1=O (stereo not given)
CCCCCCC=CCCC=O
CC1=C(O)C(=O)C(C)O1 (stereo not given)
CC(=O)c1c(C)c([N+](=O)[O-])c(C(C)(C)C)c([N+](=O)[O-])c1C
CCCC(S)CCOC(C)=O (stereo not given)
CC1=C(O)C(=O)OC1C (stereo not given)
Cc1cnc(C)c(C)n1
CCCCCC(S)C(C)CO (stereo not given)
CC(CO)CS (stereo not given)
CCC(S)C(C)CO (stereo not given)
CCC1OC(=O)C(O)=C1C (stereo not given)
CC1CCCCCCCCCCCCC(=O)C1 (stereo not given)

Molecular target: T2, OR6C74 (Homo sapiens) (UniProt A6NCV1)
T2 sequence (whole entry): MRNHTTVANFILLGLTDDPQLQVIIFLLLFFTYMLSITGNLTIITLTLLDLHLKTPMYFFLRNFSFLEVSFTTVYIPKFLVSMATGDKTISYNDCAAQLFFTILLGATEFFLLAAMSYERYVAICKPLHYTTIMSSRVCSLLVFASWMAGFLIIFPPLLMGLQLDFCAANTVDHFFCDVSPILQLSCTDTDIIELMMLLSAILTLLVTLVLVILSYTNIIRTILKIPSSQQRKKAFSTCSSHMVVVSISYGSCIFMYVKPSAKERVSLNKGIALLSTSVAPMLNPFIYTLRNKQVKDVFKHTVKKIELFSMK
Settings: stereoisomer not certain
Procedure, shortened: as §1

Odorant receptor agonist call, inactive:
CCCCCC(=O)C(C)C(C)=O (stereo not given)
CC1=NC(C)C(C)S1 (stereo not given)
CCCCC(S)C(C)CO (stereo not given)
CCC1OC(C)=C(O)C1=O (stereo not given)
CCCCCCC=CCCC=O
CC1=C(O)C(=O)C(C)O1 (stereo not given)
CC(=O)c1c(C)c([N+](=O)[O-])c(C(C)(C)C)c([N+](=O)[O-])c1C
CCCC(S)CCOC(C)=O (stereo not given)
CC1=C(O)C(=O)OC1C (stereo not given)
Cc1cnc(C)c(C)n1
CCCCCC(S)C(C)CO (stereo not given)
CC(CO)CS (stereo not given)
CCC(S)C(C)CO (stereo not given)
CCC1OC(=O)C(O)=C1C (stereo not given)
CC1CCCCCCCCCCCCC(=O)C1 (stereo not given)

Molecular target: T3, OR6C75 (Homo sapiens) (UniProt A6NL08)
T3 sequence (whole entry): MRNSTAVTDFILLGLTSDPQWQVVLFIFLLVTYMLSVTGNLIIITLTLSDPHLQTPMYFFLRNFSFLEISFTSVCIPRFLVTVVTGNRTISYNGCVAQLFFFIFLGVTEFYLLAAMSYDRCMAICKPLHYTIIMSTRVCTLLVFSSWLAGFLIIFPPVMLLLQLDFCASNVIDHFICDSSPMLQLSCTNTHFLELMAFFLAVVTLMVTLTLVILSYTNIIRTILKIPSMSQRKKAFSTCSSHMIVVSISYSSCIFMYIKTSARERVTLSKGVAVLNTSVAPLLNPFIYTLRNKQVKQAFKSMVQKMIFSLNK
Settings: stereoisomer not certain
Procedure, shortened: as §1

Odorant receptor agonist call, inactive:
CCCCCC(=O)C(C)C(C)=O (stereo not given)
CC1=NC(C)C(C)S1 (stereo not given)
CCCCC(S)C(C)CO (stereo not given)
CCC1OC(C)=C(O)C1=O (stereo not given)
CCCCCCC=CCCC=O
CC1=C(O)C(=O)C(C)O1 (stereo not given)
CC(=O)c1c(C)c([N+](=O)[O-])c(C(C)(C)C)c([N+](=O)[O-])c1C
CCCC(S)CCOC(C)=O (stereo not given)
CC1=C(O)C(=O)OC1C (stereo not given)
Cc1cnc(C)c(C)n1
CCCCCC(S)C(C)CO (stereo not given)
CC(CO)CS (stereo not given)
CCC(S)C(C)CO (stereo not given)
CCC1OC(=O)C(O)=C1C (stereo not given)
CC1CCCCCCCCCCCCC(=O)C1 (stereo not given)

Molecular target: T4, OR6C76 (Homo sapiens) (UniProt A6NM76)
T4 sequence (whole entry): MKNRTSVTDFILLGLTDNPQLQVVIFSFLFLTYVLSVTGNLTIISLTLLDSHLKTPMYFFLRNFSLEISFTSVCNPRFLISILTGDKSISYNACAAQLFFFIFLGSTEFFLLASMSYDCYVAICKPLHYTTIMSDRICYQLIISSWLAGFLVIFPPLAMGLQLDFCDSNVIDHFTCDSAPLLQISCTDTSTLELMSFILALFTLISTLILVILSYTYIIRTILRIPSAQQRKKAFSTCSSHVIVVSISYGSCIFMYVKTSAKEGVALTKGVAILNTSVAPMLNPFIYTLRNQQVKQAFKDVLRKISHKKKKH
Settings: stereoisomer not certain
Procedure, shortened: as §1

Odorant receptor agonist call, inactive:
CCCCCC(=O)C(C)C(C)=O (stereo not given)
CC1=NC(C)C(C)S1 (stereo not given)
CCCCC(S)C(C)CO (stereo not given)
CCC1OC(C)=C(O)C1=O (stereo not given)
CCCCCCC=CCCC=O
CC1=C(O)C(=O)C(C)O1 (stereo not given)
CC(=O)c1c(C)c([N+](=O)[O-])c(C(C)(C)C)c([N+](=O)[O-])c1C
CCCC(S)CCOC(C)=O (stereo not given)
CC1=C(O)C(=O)OC1C (stereo not given)
Cc1cnc(C)c(C)n1
CCCCCC(S)C(C)CO (stereo not given)
CC(CO)CS (stereo not given)
CCC(S)C(C)CO (stereo not given)
CCC1OC(=O)C(O)=C1C (stereo not given)
CC1CCCCCCCCCCCCC(=O)C1 (stereo not given)

Molecular target: T5, OR6F1 (Homo sapiens) (UniProt Q8NGZ6)
T5 sequence (whole entry): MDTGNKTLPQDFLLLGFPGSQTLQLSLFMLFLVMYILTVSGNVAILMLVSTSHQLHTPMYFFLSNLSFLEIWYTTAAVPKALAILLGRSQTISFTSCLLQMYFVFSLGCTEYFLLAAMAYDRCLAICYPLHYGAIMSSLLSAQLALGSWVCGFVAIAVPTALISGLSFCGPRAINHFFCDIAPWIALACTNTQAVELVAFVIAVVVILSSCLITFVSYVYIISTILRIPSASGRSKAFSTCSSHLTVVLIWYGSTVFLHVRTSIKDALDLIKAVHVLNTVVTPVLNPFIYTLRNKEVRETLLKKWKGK
Settings: stereoisomer not certain
Procedure, shortened: as §1

Odorant receptor agonist call, inactive:
CCCCCC(=O)C(C)C(C)=O (stereo not given)
CC1=NC(C)C(C)S1 (stereo not given)
CCCCC(S)C(C)CO (stereo not given)
CCC1OC(C)=C(O)C1=O (stereo not given)
CCCCCCC=CCCC=O
CC1=C(O)C(=O)C(C)O1 (stereo not given)
CC(=O)c1c(C)c([N+](=O)[O-])c(C(C)(C)C)c([N+](=O)[O-])c1C
CCCC(S)CCOC(C)=O (stereo not given)
CC1=C(O)C(=O)OC1C (stereo not given)
Cc1cnc(C)c(C)n1
CCCCCC(S)C(C)CO (stereo not given)
CC(CO)CS (stereo not given)
CCC(S)C(C)CO (stereo not given)
CCC1OC(=O)C(O)=C1C (stereo not given)
CC1CCCCCCCCCCCCC(=O)C1 (stereo not given)

Molecular target: T6, OR6J1 (Homo sapiens) (UniProt Q8NGC5)
T6 sequence (whole entry): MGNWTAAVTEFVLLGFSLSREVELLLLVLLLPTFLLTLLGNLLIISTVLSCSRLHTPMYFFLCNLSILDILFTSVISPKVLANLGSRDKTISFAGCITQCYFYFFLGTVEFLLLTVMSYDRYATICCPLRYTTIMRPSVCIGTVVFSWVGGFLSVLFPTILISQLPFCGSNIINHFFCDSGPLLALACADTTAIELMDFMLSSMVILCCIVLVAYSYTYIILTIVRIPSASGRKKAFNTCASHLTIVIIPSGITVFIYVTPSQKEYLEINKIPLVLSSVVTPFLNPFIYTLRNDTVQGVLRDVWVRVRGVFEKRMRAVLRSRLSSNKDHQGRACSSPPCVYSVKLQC
Settings: stereoisomer not certain
Procedure, shortened: as §1

Odorant receptor agonist call, inactive:
CCCCCC(=O)C(C)C(C)=O (stereo not given)
CCCCC(S)C(C)CO (stereo not given)
CCCCCCC=CCCC=O
CC(=O)c1c(C)c([N+](=O)[O-])c(C(C)(C)C)c([N+](=O)[O-])c1C
CCCCCC(S)C(C)CO (stereo not given)
CC(CO)CS (stereo not given)
CCC(S)C(C)CO (stereo not given)
CC1CCCCCCCCCCCCC(=O)C1 (stereo not given)

Molecular target: T7, OR6J1 (Homo sapiens) (UniProt Q8NGC5)
T7 sequence (whole entry): T6 sequence (whole entry) with P250S
Settings: stereoisomer not certain
Procedure, shortened: as §1

Odorant receptor agonist call, inactive:
CC1=NC(C)C(C)S1 (stereo not given)
CCC1OC(C)=C(O)C1=O (stereo not given)
CC1=C(O)C(=O)C(C)O1 (stereo not given)
CCCC(S)CCOC(C)=O (stereo not given)
CC1=C(O)C(=O)OC1C (stereo not given)
Cc1cnc(C)c(C)n1
CCC1OC(=O)C(O)=C1C (stereo not given)

Molecular target: T8, OR6K2 (Homo sapiens) (UniProt Q8NGY2)
T8 sequence (whole entry): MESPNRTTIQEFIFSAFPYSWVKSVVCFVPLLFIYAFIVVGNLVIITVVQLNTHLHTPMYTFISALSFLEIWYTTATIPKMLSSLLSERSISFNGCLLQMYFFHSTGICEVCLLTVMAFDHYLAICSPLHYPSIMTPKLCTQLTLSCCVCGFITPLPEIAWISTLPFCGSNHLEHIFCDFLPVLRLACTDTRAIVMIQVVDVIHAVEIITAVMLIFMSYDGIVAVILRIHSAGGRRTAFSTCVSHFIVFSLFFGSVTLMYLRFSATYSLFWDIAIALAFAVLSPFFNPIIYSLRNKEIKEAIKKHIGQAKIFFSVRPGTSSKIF
Settings: stereoisomer not certain
Procedure, shortened: as §1

Odorant receptor agonist call, inactive:
CCCCCC(=O)C(C)C(C)=O (stereo not given)
CC1=NC(C)C(C)S1 (stereo not given)
CCCCC(S)C(C)CO (stereo not given)
CCC1OC(C)=C(O)C1=O (stereo not given)
CCCCCCC=CCCC=O
CC1=C(O)C(=O)C(C)O1 (stereo not given)
CC(=O)c1c(C)c([N+](=O)[O-])c(C(C)(C)C)c([N+](=O)[O-])c1C
CCCC(S)CCOC(C)=O (stereo not given)
CC1=C(O)C(=O)OC1C (stereo not given)
Cc1cnc(C)c(C)n1
CCCCCC(S)C(C)CO (stereo not given)
CC(CO)CS (stereo not given)
CCC(S)C(C)CO (stereo not given)
CCC1OC(=O)C(O)=C1C (stereo not given)
CC1CCCCCCCCCCCCC(=O)C1 (stereo not given)
